{"source": "ChEMBL document CHEMBL1128739", "about": "“Structure-activity relationships in the 8-amino-6,7,8,9-tetrahydro-3H-benz[e]indole ring system. 2. Effects of 8-amino nitrogen substitution on serotonin receptor binding and pharmacology” (J Med Chem, 1995)", "key": {"[1]": {"test_system": "Rattus norvegicus", "test": "The compound was tested in vivo for biochemical effect against the changes in different brain area levels of DOPA in reserpinized rat hemispheres (mainly cortex) at dose of 3.1 micro/kg; Inactive", "assay_type": "functional, organism-based", "in_short": "(§1)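 Male Sprague-Dawley rats (200-300 g) pretreated with reserpine 5 mg/kg sc 18 h before. Injection volume 5 mL/kg, test solutions at neutral pH. DOPA and 5-HTP in limbic system, striatum and hemispheres measured by HPLC with electrochemical detection. Dose-response curves from four to six dose levels (n = 4) per brain area.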"}, "[2]": {"test_system": "Rattus norvegicus", "test": "The compound was tested in vivo for biochemical effect against the changes in different brain area levels of DOPA in reserpinized rat limbic system at dose 3.1 umol/kg; Partial effect", "assay_type": "functional, organism-based", "in_short": "as §1"}, "[3]": {"test_system": "Rattus norvegicus", "test": "The compound was tested in vivo for biochemical effect against the changes in different brain area levels of DOPA in reserpinized rat corpus striatum at dose 3.1 umol/kg; Partial effect", "assay_type": "functional, organism-based", "in_short": "as §1"}, "[4]": {"test_system": "Rattus norvegicus", "test": "The compound was tested in vivo for biochemical effect against the changes in different brain area levels of DOPA in reserpinized rat hemispheres (mainly cortex)at dose 3.1 umol/kg; Inactive", "assay_type": "functional, organism-based", "in_short": "as §1"}, "[5]": {"biological_target": "T1, 5-hydroxytryptamine receptor 1B (Homo sapiens, UniProt P28222)", "T1 sequence (P28222 whole entry)": "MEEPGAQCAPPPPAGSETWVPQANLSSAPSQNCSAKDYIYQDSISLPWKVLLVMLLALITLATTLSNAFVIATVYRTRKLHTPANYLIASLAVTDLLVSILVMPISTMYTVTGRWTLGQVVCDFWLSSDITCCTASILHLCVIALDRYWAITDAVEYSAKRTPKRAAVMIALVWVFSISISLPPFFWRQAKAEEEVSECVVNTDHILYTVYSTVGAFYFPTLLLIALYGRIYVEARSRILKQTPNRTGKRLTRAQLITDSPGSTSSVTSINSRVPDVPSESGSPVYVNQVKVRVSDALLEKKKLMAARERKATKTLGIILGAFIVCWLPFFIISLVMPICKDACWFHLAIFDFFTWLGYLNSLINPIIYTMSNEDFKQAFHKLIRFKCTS", "test": "In vitro binding affinity against cloned mammalian 5-hydroxytryptamine 1D receptor beta expressed in CHO cells, by using [3H]5-HT as radioligand", "assay_type": "cell-based", "in_short": "(§2)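 Membranes from CHO cells stably expressing the cloned receptor, made by mechanical disruption in ice-cold Tris/EDTA/EGTA pH 7.4 and differential centrifugation. [3H]serotonin at 1.7 nM in 50 mM Tris, 5 mM MgCl2, 0.1% ascorbic acid, pH 7.4. 11 drug concentrations in duplicate, 1 h at room temperature protected from light, then filtration. Excess serotonin defines nonspecific binding. One-site IC50 fit, Ki by Cheng-Prusoff.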"}, "[6]": {"biological_target": "5-hydroxytryptamine receptor 1D (Homo sapiens, UniProt P28221)", "sequence (P28221 whole entry)": "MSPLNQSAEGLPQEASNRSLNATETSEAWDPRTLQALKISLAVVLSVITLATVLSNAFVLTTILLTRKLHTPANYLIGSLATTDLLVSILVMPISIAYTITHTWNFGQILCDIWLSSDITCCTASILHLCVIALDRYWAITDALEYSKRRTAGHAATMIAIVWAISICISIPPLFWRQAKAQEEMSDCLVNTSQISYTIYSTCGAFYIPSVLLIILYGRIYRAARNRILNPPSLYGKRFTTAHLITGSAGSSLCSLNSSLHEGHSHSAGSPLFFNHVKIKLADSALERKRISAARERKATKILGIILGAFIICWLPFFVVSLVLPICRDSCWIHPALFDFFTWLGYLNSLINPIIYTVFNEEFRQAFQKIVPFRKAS", "test": "In vitro binding affinity against cloned mammalian 5-hydroxytryptamine 1D receptor alpha expressed in CHO cells, by using [3H]5-HT as radioligand", "assay_type": "cell-based", "in_short": "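Competition binding on CHO-cell membranes (20-60 μg protein) in 50 mM Tris, 5 mM MgCl2, 0.1% ascorbic acid, pH 7.4. Nonspecific binding defined with excess serotonin. 11 drug concentrations, each in duplicate. Incubated 1 h at room temperature, protected from light, then filtered and scintillation counted. IC50 taken from a one-site fit; Ki by Cheng-Prusoff.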"}, "[7]": {"biological_target": "T2, D(2) dopamine receptor (Rattus norvegicus, UniProt P61169)", "T2 sequence (P61169 whole entry)": "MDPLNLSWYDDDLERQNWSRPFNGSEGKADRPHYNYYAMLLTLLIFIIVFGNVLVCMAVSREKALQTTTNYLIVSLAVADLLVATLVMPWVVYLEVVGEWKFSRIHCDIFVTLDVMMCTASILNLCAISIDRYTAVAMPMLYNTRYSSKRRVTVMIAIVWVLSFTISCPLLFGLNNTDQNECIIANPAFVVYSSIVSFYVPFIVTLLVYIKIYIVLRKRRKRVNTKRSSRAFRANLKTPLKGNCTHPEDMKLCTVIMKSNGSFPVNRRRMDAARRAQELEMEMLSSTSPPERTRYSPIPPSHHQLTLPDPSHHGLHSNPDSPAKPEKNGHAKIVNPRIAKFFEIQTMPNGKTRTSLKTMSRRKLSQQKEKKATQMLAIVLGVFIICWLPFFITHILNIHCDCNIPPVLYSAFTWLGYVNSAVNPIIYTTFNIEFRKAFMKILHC", "test": "In vitro binding affinity against cloned mammalian Dopamine receptor D2 expressed in CHO cells using [3H]U-86170 as radioligand", "assay_type": "cell-based", "conditions": "read-out: Ki", "in_short": "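Membranes from CHO cells (20-60 μg protein) in 20 mM HEPES, 10 mM MgSO4, pH 7.4. Nonspecific binding defined with excess haloperidol. 11 concentrations, each in duplicate. Incubated 1 h at room temperature, then filtered and counted. IC50 from a one-site competition fit, converted to Ki by Cheng-Prusoff.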"}, "[8]": {"biological_target": "D(3) dopamine receptor (Rattus norvegicus, UniProt P19020)", "sequence (P19020 whole entry)": "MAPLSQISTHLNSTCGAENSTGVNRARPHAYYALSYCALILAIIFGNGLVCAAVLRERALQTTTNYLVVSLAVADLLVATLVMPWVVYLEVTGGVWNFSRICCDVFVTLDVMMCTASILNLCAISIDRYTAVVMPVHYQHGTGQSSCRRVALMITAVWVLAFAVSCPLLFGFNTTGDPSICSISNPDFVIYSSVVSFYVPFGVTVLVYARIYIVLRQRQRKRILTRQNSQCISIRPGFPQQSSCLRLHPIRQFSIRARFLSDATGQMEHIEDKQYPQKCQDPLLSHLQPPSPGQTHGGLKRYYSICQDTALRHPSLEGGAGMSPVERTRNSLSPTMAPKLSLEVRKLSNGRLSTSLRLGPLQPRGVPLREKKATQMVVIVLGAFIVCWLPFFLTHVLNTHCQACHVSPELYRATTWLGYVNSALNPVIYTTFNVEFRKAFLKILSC", "test": "In vitro binding affinity against cloned mammalian Dopamine receptor D3 expressed in CHO cells by, using [3H]-spiperone as radioligand", "assay_type": "cell-based"}, "[9]": {"test_system": "Rattus norvegicus", "test": "The compound was tested in vivo for biochemical effect against the changes in different brain area levels of DOPA in reserpinized rat limbic system at dose 12.5 uM/kg; Inactive", "assay_type": "functional, organism-based"}, "[10]": {"test_system": "Rattus norvegicus", "test": "In vivo changes in different brain area levels of 5-HTP in reserpinized rat corpus striatum.", "assay_type": "functional", "in_short": "(§3)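 Male Sprague-Dawley rats (200-300 g) pretreated with reserpine 5 mg/kg sc 18 h before. Injection volume 5 mL/kg at neutral pH. Brain-region 5-HTP measured by HPLC with electrochemical detection. Dose-response curves used four to six doses, n = 4.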"}, "[11]": {"test_system": "Rattus norvegicus", "test": "The compound was tested in vivo for biochemical effect against the changes in different brain area levels of DOPA in reserpinized rat hemispheres (mainly cortex)at dose 12.5 uM/kg; Inactive", "assay_type": "functional, organism-based"}, "[12]": {"test_system": "Rattus norvegicus", "test": "In vivo changes in different brain area levels of 5-HTP in reserpinized rat limbic system.", "assay_type": "functional", "in_short": "as §3"}, "[13]": {"test_system": "Rattus norvegicus", "test": "In vivo for biochemical effect against brain area levels of 5-HTP in reserpinized rat hemispheres (mainly cortex).", "assay_type": "functional", "in_short": "as §1"}, "[14]": {"test_system": "Rattus norvegicus", "test": "The compound was tested in vivo for biochemical effect against the changes in different brain area levels of DOPA in reserpinized rat corpus striatum at dose 12.5 uM/kg; Inactive", "assay_type": "functional, organism-based", "in_short": "as §1"}, "[15]": {"test_system": "Rattus norvegicus", "test": "The compound was tested in vivo for biochemical effect against the changes in different brain area levels of DOPA in reserpinized rat limbic system at dose 12.5 uM/kg; Partial effect", "assay_type": "functional, organism-based"}, "[16]": {"test_system": "Rattus norvegicus", "test": "The compound was tested in vivo for biochemical effect against the changes in different brain area levels of DOPA in reserpinized rat corpus striatum at dose 12.5 uM/kg; Partial effect", "assay_type": "functional, organism-based", "in_short": "as §1"}, "[17]": {"test_system": "Rattus norvegicus", "test": "The compound was tested in vivo for biochemical effect against the changes in different brain area levels of DOPA in reserpinized rat hemispheres (mainly cortex)at dose 12.5 uM/kg; Partial effect", "assay_type": "functional, organism-based"}, "[18]": {"test_system": "Rattus norvegicus", "test": "The compound was tested in vivo for biochemical effect against the changes in different brain area levels of DOPA in reserpinized rat limbic system at dose 12.5 uM/kg; inactive", "assay_type": "functional, organism-based", "in_short": "as §1"}, "[19]": {"test_system": "Rattus norvegicus", "test": "The compound was tested in vivo for biochemical effect against the changes in different brain area levels of DOPA in reserpinized rat corpus striatum at dose 12.5 uM/kg; inactive", "assay_type": "functional, organism-based", "in_short": "as §1"}, "[20]": {"test_system": "Rattus norvegicus", "test": "The compound was tested in vivo for biochemical effect against the changes in different brain area levels of DOPA in reserpinized rat hemispheres (mainly cortex)at dose 12.5 uM/kg; inactive", "assay_type": "functional, organism-based", "in_short": "as §1"}, "[21]": {"biological_target": "T1, 5-hydroxytryptamine receptor 1B", "test": "The compound was tested in vitro for binding affinity against cloned mammalian 5-hydroxytryptamine 1D receptor beta expressed in CHO cells, by using [3H]5-HT as radioligand", "assay_type": "cell-based", "set-up": "concentration or dose not given beside the values", "conditions": "concentration not given here", "in_short": "as §2"}, "[22]": {"biological_target": "T2, D(2) dopamine receptor", "test": "Binding affinity rat Dopamine receptor D2 expressed in CHO-K1 cells by [3H]U-86170 displacement.", "assay_type": "cell-based"}, "[23]": {"biological_target": "D(3) dopamine receptor (Rattus norvegicus) (UniProt P19020)", "sequence (P19020 whole entry)": "as above", "test": "The compound was tested in vitro for binding affinity against cloned mammalian Dopamine receptor D3 expressed in CHO cells by, using [3H]spiperone as radioligand; inactive at 10E-6 M", "assay_type": "cell-based"}, "[24]": {"test_system": "Rattus norvegicus", "test": "The compound was tested in vivo for biochemical effect against the changes in different brain area levels of DOPA in reserpinized rat corpus striatum", "assay_type": "functional", "in_short": "as §1"}, "[25]": {"test_system": "Rattus norvegicus", "test": "The compound was tested in vivo for biochemical effect against the changes in different brain area levels of DOPA in reserpinized rat hemispheres (mainly cortex)at does 12.5 uM/kg; inactive", "assay_type": "functional, organism-based", "in_short": "as §1"}}, "note": "Calls of active or inactive are those of the source. The calls are words filed in the database; no cut-off is given here."}
{"molecule": "CCCN(CCC)[C@H]1CCc2ccc3[nH]ccc3c2C1", "values": [{"measurement": "ED50", "setting": "[1]", "value": "inactive"}]}
{"molecule": "CCCN(CCC)[C@@H]1CCc2ccc3[nH]cc(C=O)c3c2C1", "values": [{"measurement": "ED50", "setting": "[2]", "value": "Weak activity"}, {"measurement": "ED50", "setting": "[3]", "value": "Weak activity"}, {"measurement": "ED50", "setting": "[4]", "value": "inactive"}]}
{"molecule": "CCCN(CCCCN1C(=O)CC(C)(C)CC1=O)[C@@H]1CCc2ccc3[nH]cc(C=O)c3c2C1", "values": [{"measurement": "Ki", "setting": "[5]", "value": 119, "unit": "nM"}, {"measurement": "Ki", "setting": "[6]", "value": 5, "unit": "nM"}, {"measurement": "Ki", "setting": "[7]", "value": 62, "unit": "nM"}, {"measurement": "Ki", "setting": "[8]; read-out: Ki", "value": 154, "unit": "nM"}, {"measurement": "ED50", "setting": "[9]", "value": "inactive"}, {"measurement": "ED50", "setting": "[10]", "value": 2.98, "unit": "µmol/kg"}, {"measurement": "ED50", "setting": "[11]", "value": "inactive"}, {"measurement": "ED50", "setting": "[12]", "value": 3.78, "unit": "µmol/kg"}, {"measurement": "ED50", "setting": "[13]", "value": 4.63, "unit": "µmol/kg"}, {"measurement": "ED50", "setting": "[14]", "value": "inactive"}]}
{"molecule": "O=Cc1c[nH]c2ccc3c(c12)CC(N1CCCC1)CC3", "note": "(centres undefined)", "values": [{"measurement": "Ki", "setting": "[7]", "value": "> 1000", "unit": "nM"}, {"measurement": "Ki", "setting": "[8]; cho", "value": "Not Active"}, {"measurement": "ED50", "setting": "[15]", "value": "Weak activity"}, {"measurement": "ED50", "setting": "[10]", "value": 0.58, "unit": "µmol/kg"}, {"measurement": "ED50", "setting": "[16]", "value": "Weak activity"}, {"measurement": "ED50", "setting": "[17]", "value": "Weak activity"}, {"measurement": "ED50", "setting": "[12]", "value": 0.58, "unit": "µmol/kg"}, {"measurement": "ED50", "setting": "[13]", "value": 0.86, "unit": "µmol/kg"}]}
{"molecule": "CCCN(CC(C)C)[C@@H]1CCc2ccc3[nH]ccc3c2C1", "values": [{"measurement": "Ki", "setting": "[5]", "value": 219, "unit": "nM"}, {"measurement": "Ki", "setting": "[6]", "value": 35, "unit": "nM"}, {"measurement": "Ki", "setting": "[7]", "value": 5.7, "unit": "nM"}, {"measurement": "Ki", "setting": "[8]; read-out: Ki", "value": 18, "unit": "nM"}, {"measurement": "ED50", "setting": "[18]", "value": "inactive"}, {"measurement": "ED50", "setting": "[10]", "value": 1.23, "unit": "µmol/kg"}, {"measurement": "ED50", "setting": "[19]", "value": "inactive"}, {"measurement": "ED50", "setting": "[12]", "value": 1.8, "unit": "µmol/kg"}, {"measurement": "ED50", "setting": "[13]", "value": 3.59, "unit": "µmol/kg"}, {"measurement": "ED50", "setting": "[20]", "value": "inactive"}]}
{"molecule": "c1cc2c3c(ccc2[nH]1)CCC(N1CCCCCC1)C3", "note": "(centres undefined)", "values": [{"measurement": "Ki", "setting": "[6]", "value": 340, "unit": "nM"}, {"measurement": "inhibition", "setting": "[21]", "value": "< 45", "unit": "%"}, {"measurement": "Ki", "setting": "[22]", "value": 100, "unit": "nM"}, {"measurement": "inhibition", "setting": "[23]", "value": "< 45", "unit": "%"}]}
{"molecule": "C=CCN(CCC)C1CCc2ccc3[nH]ccc3c2C1", "note": "(centres undefined)", "values": [{"measurement": "Ki", "setting": "[6]", "value": 35, "unit": "nM"}, {"measurement": "inhibition", "setting": "[21]", "value": "< 45", "unit": "%"}, {"measurement": "Ki", "setting": "[22]", "value": 42, "unit": "nM"}, {"measurement": "Ki", "setting": "[8]; read-out: Ki", "value": 77, "unit": "nM"}, {"measurement": "ED50", "setting": "[18]", "value": "inactive"}, {"measurement": "ED50", "setting": "[10]", "value": 0.18, "unit": "µmol/kg"}, {"measurement": "ED50", "setting": "[24]", "value": 0.97, "unit": "µmol/kg"}, {"measurement": "ED50", "setting": "[25]", "value": "inactive"}]}
